# In ChEMBL document CHEMBL5252534, “Discovery of a Noncovalent, Mutant-Selective Epidermal Growth Factor Receptor Inhibitor” (J Med Chem, 2016):
# The source made the active and inactive calls. The rule behind the calls is not given here.
# Tests used:
# [1] = target: T1, Epidermal growth factor receptor (Homo sapiens, UniProt P00533); assay: Inhibition of wild type human EGFR assessed as apparent inhibition constant using Fl-EEPLYWSFPAKKK-CONH2 as substrate preincubated for 30 mins followed by addition of substrate and measured after 30 mins by Morrison plot analysis; conditions: read-out: Ki(app)
# [2] = target: T2, Epidermal growth factor receptor (Homo sapiens, UniProt P00533, 746-750DEL); assay: Inhibition of human EGFR del (746 to 750) mutant assessed as apparent inhibition constant using Fl-EEPLYWSFPAKKK-CONH2 as substrate preincubated for 30 mins followed by addition of substrate and measured after 30 mins by Morrison plot analysis; conditions: read-out: Ki(app)
# Method in brief: (§1)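 Biochemical kinase Ki determination; reported values are geometric means of at least two independent experiments.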
# [3] = Clearance in human liver microsomes; assay type: ADME, Microsome
# Method in brief: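 Incubation with human liver microsomes; intrinsic clearance scaled to predicted hepatic clearance as Clhep = (Q × Clint)/(Q + Clint), where Q is liver blood flow.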
# [4] = target: T3, Epidermal growth factor receptor (Homo sapiens, UniProt P00533, 746-750DEL/T790M); assay: Inhibition of human EGFR T790M/del (746 to 750 residues) mutant assessed as apparent inhibition constant using Fl-EEPLYWSFPAKKK-CONH2 peptide as substrate preincubated for 30 mins followed by addition of substrate and measured after 30 mins by Morrison plot analysis; conditions: read-out: Ki(app); method in brief: as §1
# [5] = Clearance in human hepatocyte; assay type: ADME, cell-based; conditions: hepatocytes
# Method in brief: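 Cryopreserved human hepatocytes used; intrinsic clearance converted to predicted hepatic clearance as (Q × Clint)/(Q + Clint) using liver blood flow Q.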
# [6] = Apparent permeability across apical to basolateral side in dog MDCK cells; assay type: ADME, cell-based, Canis lupus familiaris
# [7] = target: Epidermal growth factor receptor (Homo sapiens, UniProt P00533, L858R); assay: Inhibition of human EGFR L858R mutant assessed as apparent inhibition constant using Fl-EEPLYWSFPAKKK-CONH2 peptide as substrate preincubated for 30 mins followed by addition of substrate and measured after 30 mins by Morrison plot analysis; conditions: read-out: Ki(app); method in brief: as §1
# [8] = tested on: Epidermal growth factor receptor (Homo sapiens), P00533 [L858R,T790M]; assay: In vivo inhibition of EGFR L858R/T790M double mutant in SCID mouse xenografted with human NCI-H1975 cells assessed as reduction in ERK1/2 phosphorylation at 50 mg/kg, po and measured after 8 hrs by MSD assay; assay type: functional, organism-based
# Method in brief: (§2)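 H1975 tumor-bearing mice given a single oral dose of 50 or 100 mg/kg; tumors collected at set times; phospho-EGFR, ERK and AKT measured by MSD immunoassay; four animals per group, individual animals plotted.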
# [9] = tested on: Epidermal growth factor receptor (Homo sapiens), P00533 [L858R,T790M]; assay: In vivo inhibition of EGFR L858R/T790M double mutant in SCID mouse xenografted with human NCI-H1975 cells assessed as reduction in EGFR L858R/T790M double mutant phosphorylation at Y1068 residue at 50 mg/kg, po and measured after 8 hrs by MSD assay; assay type: functional, organism-based; method in brief: as §2
# [10] = target: T4, Epidermal growth factor receptor (Homo sapiens, UniProt P00533, L858R/T790M); assay type: cell-based, NCI-H1975
# NCI-H1975 = assay: Antiproliferative activity against human NCI-H1975 cells harboring harboring EGFR L858R/T790M double mutant assessed as reduction in cell viability; assay type: functional, cell-based
# [11] = tested on: Epidermal growth factor receptor (Homo sapiens), P00533 [L858R,T790M]; assay: In vivo inhibition of EGFR L858R/T790M double mutant in SCID mouse xenografted with human NCI-H1975 cells assessed as reduction in AKT phosphorylation at S473 residue at 50 mg/kg, po and measured after 8 hrs by MSD assay; assay type: functional, organism-based; method in brief: as §2
# Plasma [12] = assay: Time during which free plasma concentration exceeds IC50 for inhibition of human EGFR T790M/L858R double mutant autophosphorylation in human NCI-H1975 cells xenografted in SCID mouse at 100 mg/kg, po
# [13] = tested on: Epidermal growth factor receptor (Homo sapiens), P00533 [L858R,T790M]; assay: In vivo inhibition of EGFR L858R/T790M double mutant in SCID mouse xenografted with human NCI-H1975 cells assessed as reduction in ERK1/2 phosphorylation at 100 mg/kg, po and measured after 16 hrs by MSD assay; assay type: functional, organism-based; method in brief: as §2
# [14] = Volume of distribution at steady state in dog at 1 mg/kg,iv; assay type: ADME, organism-based, Canis lupus familiaris; conditions: in vivo, read-out: Vdss
# Method in brief: (§3)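 Single intravenous dose as a solution in 10/35/55 ethanol/PEG/water (mouse 5 mg kg−1; dog 1 mg kg−1); plasma clearance and steady-state volume of distribution derived from the plasma profile.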
# [15] = tested on: Epidermal growth factor receptor (Homo sapiens), P00533 [L858R,T790M]; assay: In vivo inhibition of EGFR L858R/T790M double mutant in SCID mouse xenografted with human NCI-H1975 cells assessed as reduction in EGFR L858R/T790M double mutant phosphorylation at Y1068 residue at 100 mg/kg, po and measured after 16 hrs by MSD assay; assay type: functional, organism-based; method in brief: as §2
# Plasma [16] = assay: Time during which free plasma concentration exceeds IC50 for inhibition of human EGFR T790M/L858R double mutant autophosphorylation in human NCI-H1975 cells xenografted in SCID mouse at 50 mg/kg, po
# [17] = Oral bioavailability in dog at 2 mg/kg; assay type: ADME, organism-based, Canis lupus familiaris; conditions: in vivo
# Method in brief: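 Dog dosed orally at 2 mg kg−1 as a suspension in MCT; bioavailability compared against iv dosing at 1 mg kg−1 in ethanol/PEG/water.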
# [18] = Oral bioavailability in mouse at 25 mg/kg; assay type: ADME, organism-based; conditions: in vivo
# Method in brief: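 Mouse dosed orally at 25 mg kg−1 as a solution in corn oil; bioavailability compared against the iv arm (5 mg kg−1 in ethanol/PEG/water).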
# [19] = target: T1, Epidermal growth factor receptor; assay: Inhibition of EGFR autophosphorylation in human NCI-H292 cells harboring harboring wild type EGFR preincubated for 60 mins followed by EGF stimulation and measured after 8 mins by SULFO-TAG based electrochemiluminescent assay; assay type: cell-based
# Target sequence in this assay (P00533 25-1210 limits assumed, stated change not applied): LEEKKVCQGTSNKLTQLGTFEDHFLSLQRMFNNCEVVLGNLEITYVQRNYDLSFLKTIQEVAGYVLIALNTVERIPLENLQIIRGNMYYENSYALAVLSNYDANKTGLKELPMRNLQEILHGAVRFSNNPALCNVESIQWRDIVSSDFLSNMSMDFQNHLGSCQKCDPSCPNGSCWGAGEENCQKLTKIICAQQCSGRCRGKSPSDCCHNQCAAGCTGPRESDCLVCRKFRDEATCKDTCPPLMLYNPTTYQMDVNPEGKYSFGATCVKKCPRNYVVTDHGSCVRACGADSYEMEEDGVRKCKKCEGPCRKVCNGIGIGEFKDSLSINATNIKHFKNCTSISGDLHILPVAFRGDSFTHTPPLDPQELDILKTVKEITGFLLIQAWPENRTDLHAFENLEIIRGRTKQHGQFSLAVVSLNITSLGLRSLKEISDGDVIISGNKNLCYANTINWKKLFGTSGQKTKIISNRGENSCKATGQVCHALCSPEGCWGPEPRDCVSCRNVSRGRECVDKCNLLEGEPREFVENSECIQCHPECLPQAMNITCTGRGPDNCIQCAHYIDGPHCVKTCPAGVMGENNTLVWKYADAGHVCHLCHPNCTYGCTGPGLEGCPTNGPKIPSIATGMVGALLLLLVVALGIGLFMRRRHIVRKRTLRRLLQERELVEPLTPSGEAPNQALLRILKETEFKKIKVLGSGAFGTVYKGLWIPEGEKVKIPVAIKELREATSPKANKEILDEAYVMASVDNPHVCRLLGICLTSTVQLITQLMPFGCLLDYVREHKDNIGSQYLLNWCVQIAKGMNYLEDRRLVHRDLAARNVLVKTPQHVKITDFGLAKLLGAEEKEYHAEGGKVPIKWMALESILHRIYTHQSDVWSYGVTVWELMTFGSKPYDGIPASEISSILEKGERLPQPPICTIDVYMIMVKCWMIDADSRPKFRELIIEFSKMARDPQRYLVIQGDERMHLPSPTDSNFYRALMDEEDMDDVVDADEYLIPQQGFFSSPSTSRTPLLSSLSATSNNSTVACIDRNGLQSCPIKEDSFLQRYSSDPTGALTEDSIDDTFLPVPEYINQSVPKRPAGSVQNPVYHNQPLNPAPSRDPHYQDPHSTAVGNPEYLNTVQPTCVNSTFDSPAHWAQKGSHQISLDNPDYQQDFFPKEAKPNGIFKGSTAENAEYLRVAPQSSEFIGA
# [20] = target: T3, Epidermal growth factor receptor; assay type: cell-based, PC-9/ER1
# [21] = Clearance in mouse plasma at 5 mg/kg,iv; assay type: ADME, organism-based; method in brief: as §3
# [22] = tested on: Epidermal growth factor receptor (Homo sapiens), P00533 [L858R,T790M]; assay: In vivo inhibition of EGFR L858R/T790M double mutant in SCID mouse xenografted with human NCI-H1975 cells assessed as reduction in AKT phosphorylation at S473 residue at 100 mg/kg, po and measured after 16 hrs by MSD assay; assay type: functional, organism-based; method in brief: as §2
# [23] = Clearance in dog plasma at 1 mg/kg,iv; assay type: ADME, organism-based, Canis lupus familiaris; method in brief: as §3
# [24] = Fraction unbound in SCID mouse plasma at 50 to 100 mg/kg,po and measured upto 16 hrs by LC-MS assay; assay type: ADME, organism-based; conditions: in vivo, dose 50-100 mg/kg
# [25] = Aqueous kinetic solubility of compound in PBS buffer at pH 7.4 at 100 uM incubated for 24 hrs by LC/CLND analysis; assay type: physicochemical; conditions: read-out: Kinetic_solubility
# Method in brief: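 Kinetic aqueous solubility measured at pH 7.4.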
# PC-9 = assay: Antiproliferative activity against human PC-9 cells harboring harboring EGFR del (746 to 750) mutant assessed as reduction in cell viability; assay type: functional, cell-based
# [26] = target: T2, Epidermal growth factor receptor; assay type: cell-based, PC-9
# [27] = Volume of distribution at steady state in mouse at 5 mg/kg,iv; assay type: ADME, organism-based; conditions: in vivo, read-out: Vdss; method in brief: as §3
# [28] = target: T4, Epidermal growth factor receptor; assay: Inhibition of human EGFR T790M/L858R double mutant assessed as apparent inhibition constant using Fl-EEPLYWSFPAKKK-CONH2 as peptide substrate preincubated for 30 mins followed by addition of substrate and measured after 30 mins by Morrison plot analysis; conditions: read-out: Ki(app)
# Epidermal growth factor receptor (Homo sapiens, UniProt P00533, L858R), sequence (P00533 25-1210 L858R limits assumed): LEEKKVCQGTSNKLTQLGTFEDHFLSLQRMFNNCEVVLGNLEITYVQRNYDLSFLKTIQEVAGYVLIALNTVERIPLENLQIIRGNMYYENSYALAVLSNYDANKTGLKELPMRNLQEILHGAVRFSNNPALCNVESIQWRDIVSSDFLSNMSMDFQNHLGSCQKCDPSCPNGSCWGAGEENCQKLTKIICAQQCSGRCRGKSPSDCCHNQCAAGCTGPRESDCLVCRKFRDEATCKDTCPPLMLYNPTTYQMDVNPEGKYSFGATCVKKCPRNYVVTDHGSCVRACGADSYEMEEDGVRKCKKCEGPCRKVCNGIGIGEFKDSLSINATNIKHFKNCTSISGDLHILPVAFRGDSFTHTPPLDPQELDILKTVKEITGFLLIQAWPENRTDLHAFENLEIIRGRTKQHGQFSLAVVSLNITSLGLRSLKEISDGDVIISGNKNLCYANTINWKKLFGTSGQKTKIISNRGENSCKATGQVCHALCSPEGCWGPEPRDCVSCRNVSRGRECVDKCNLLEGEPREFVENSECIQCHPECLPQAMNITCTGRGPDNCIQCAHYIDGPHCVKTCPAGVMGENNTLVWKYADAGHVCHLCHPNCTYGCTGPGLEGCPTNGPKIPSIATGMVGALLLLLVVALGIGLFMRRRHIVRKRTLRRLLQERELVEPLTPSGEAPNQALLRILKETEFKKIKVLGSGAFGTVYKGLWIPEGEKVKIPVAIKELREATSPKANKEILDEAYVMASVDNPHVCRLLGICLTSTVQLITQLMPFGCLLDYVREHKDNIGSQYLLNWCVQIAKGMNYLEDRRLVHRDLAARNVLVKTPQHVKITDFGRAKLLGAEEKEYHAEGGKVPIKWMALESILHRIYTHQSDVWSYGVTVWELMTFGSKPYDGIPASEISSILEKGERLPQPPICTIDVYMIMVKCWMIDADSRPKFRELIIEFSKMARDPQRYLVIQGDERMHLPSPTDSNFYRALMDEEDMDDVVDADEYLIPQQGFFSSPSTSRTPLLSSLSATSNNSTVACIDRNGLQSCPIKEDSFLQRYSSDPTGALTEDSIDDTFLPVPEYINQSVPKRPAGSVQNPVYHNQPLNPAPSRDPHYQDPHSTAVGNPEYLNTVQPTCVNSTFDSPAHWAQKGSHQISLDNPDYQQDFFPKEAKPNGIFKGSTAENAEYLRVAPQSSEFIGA
# Epidermal growth factor receptor (Homo sapiens), P00533 [L858R,T790M], sequence (P00533 whole entry T790M/L858R, looked up): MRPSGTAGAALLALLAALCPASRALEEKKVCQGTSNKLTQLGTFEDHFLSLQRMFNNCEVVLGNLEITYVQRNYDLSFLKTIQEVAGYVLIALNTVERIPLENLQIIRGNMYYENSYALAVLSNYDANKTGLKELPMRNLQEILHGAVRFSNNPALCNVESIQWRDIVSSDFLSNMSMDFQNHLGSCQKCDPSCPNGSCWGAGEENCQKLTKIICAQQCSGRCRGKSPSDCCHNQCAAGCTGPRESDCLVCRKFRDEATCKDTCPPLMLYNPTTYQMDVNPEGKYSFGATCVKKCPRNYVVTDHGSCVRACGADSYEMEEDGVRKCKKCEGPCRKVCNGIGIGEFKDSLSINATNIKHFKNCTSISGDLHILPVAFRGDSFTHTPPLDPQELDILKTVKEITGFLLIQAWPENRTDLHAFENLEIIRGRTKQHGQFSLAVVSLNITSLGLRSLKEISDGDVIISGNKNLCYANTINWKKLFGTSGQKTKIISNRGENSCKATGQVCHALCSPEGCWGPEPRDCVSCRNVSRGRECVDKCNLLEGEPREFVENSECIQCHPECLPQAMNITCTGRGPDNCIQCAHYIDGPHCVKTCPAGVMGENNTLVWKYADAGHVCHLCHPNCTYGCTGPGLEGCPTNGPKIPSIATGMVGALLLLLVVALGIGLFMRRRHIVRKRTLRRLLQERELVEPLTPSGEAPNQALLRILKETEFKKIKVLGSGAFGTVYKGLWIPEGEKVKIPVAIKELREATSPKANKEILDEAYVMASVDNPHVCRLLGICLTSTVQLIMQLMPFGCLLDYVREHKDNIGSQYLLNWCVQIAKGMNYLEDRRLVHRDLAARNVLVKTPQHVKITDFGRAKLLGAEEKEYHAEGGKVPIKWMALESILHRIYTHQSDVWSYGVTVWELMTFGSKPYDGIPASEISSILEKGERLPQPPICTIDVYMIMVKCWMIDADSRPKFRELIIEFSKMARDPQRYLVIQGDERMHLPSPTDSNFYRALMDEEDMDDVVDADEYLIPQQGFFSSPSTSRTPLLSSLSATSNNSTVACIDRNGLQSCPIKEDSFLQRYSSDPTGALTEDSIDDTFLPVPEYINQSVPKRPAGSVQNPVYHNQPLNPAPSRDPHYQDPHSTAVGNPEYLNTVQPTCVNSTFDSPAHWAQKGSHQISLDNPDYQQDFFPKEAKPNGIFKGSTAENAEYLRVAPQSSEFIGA
# T4 sequence (P00533 25-1210 T790M/L858R limits assumed): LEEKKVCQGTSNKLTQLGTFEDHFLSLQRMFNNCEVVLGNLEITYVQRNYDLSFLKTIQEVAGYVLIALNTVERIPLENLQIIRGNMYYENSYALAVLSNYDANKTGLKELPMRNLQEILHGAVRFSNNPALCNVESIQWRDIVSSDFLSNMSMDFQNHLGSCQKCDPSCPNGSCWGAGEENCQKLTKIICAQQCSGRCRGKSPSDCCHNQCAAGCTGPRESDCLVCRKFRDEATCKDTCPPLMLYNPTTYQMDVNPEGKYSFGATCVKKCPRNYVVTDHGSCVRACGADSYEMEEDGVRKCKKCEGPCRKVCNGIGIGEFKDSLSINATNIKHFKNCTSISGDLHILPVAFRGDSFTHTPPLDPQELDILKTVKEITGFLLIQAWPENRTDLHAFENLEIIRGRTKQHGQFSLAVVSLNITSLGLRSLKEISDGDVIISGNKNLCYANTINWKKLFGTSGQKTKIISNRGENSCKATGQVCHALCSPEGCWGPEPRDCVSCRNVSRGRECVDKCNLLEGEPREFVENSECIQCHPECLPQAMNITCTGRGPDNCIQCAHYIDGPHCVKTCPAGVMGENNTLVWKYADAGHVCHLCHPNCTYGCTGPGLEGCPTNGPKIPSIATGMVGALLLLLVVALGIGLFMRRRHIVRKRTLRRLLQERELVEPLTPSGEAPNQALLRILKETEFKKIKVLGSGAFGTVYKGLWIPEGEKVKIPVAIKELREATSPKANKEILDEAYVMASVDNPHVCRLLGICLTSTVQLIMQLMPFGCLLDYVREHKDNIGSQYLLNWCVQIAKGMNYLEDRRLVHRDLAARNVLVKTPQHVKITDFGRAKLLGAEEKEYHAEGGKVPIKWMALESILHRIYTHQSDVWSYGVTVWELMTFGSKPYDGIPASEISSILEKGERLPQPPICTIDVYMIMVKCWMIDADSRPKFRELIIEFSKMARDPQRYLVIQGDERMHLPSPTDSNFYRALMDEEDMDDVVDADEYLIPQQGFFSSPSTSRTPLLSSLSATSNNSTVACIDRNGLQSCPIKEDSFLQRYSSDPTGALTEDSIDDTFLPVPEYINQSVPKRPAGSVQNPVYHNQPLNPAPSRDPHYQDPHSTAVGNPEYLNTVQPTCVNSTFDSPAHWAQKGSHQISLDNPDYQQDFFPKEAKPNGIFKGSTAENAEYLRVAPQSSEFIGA
Ki [1] [nM],Ki [2] [nM],CLhep predicted [3] [mL/min/kg],Ki [4] [nM],CLhep predicted [5] [mL/min/kg],Papp A→B [6] [×10⁻⁶ cm/s],Ki [7] [nM],IC50 [10] [nM],IC50 [19] [nM],IC50 [20] [nM],"solubility kinetic at 24 h, 100 µM [25] [µM]",IC50 [26] [nM],Ki [28] [nM],SMILES,other results
> 100,–,–,–,–,–,–,–,–,–,–,–,–,COC1CCN(c2nccc(Nc3cc4c(cn3)c(C(N)=O)nn4C(C)C)n2)CC1,–
55,12,7.7,1.8,4,21,43,–,–,–,–,–,–,Cc1nc2cnc(Nc3ccnc(-c4cnn(S(=O)(=O)C5CC5)c4)n3)cc2n1C(C)C,–
–,1300,5.2,43,9,19,1100,–,–,–,–,–,–,Cc1nc2cnc(Nc3ccnc(N4CC[C@H](O)[C@H](F)C4)n3)cc2n1C(C)C (racemic),–
–,–,3.8,–,2.7,8.9,–,27,218,8,2,33,–,CC[C@H](C)n1nc(N2CC(C(C)(C)O)C2)c2cnc(Nc3ccnc(-c4cnn(S(=O)(=O)C5CC5)c4)n3)cc21,inhibition [8]: Active; inhibition [9]: Active; IC50 (NCI-H1975): 361 nM; inhibition [11]: Active; T>IC50 (Plasma [12]): 16 h; inhibition [13]: Active; Vd [14]: 6.9 L/kg; inhibition [15]: Active; T>IC50 (Plasma [16]): 8 h; bioavailability [17]: 30%; bioavailability [18]: 19%; clearance [21]: 104 mL/min/kg; inhibition [22]: Active; clearance [23]: 13 mL/min/kg; Fu [24]: 0.009; IC50 (PC-9): 151 nM; Vd [27]: 3.4 L/kg
3.4,1.4,–,1.6,–,4.6,3.8,–,–,–,11,–,1.2,CC(C)n1cc(C(=O)NC2CCOCC2)c2cnc(Nc3ccnc(-c4cnn(S(=O)(=O)C5CC5)c4)n3)cc21,–
10,–,9.3,–,6.7,12,–,74,850,19,1,76,2.1,CC(C)n1nc(N2CCOCC2)c2cnc(Nc3ccnc(-c4cnn(S(=O)(=O)C5CC5)c4)n3)cc21,–
–,–,7,–,7.7,12,–,–,–,–,1,–,–,CC(C)n1nc(N2CCC(O)CC2)c2cnc(Nc3ccnc(-c4cnn(S(=O)(=O)C5CC5)c4)n3)cc21,–
8.2,–,13,–,8.4,16,–,64,3900,14,2,80,0.79,CC(C)n1nc(N)c2cnc(Nc3ccnc(-c4cnn(S(=O)(=O)C5CC5)c4)n3)cc21,–
7,–,8.9,–,7.1,20,–,32,210,10,< 1,130,< 0.6,CC(C)n1nc(N2CC(C(C)(C)O)C2)c2cnc(Nc3ccnc(-c4cnn(S(=O)(=O)C5CC5)c4)n3)cc21,–
